The test system of one data set is LNCaP. Description: Cytotoxicity against human LNCAP cells after 24 hrs by MTT assay. The class given is functional, cell-based.
A further data set relates to PC-3. The data set is described as follows: Cytotoxicity against human PC3 cells after 24 hrs by MTT assay. It is filed as functional, cell-based. Particulars: PC-3, 24 h.
The test system of the next data set is DU-145. Description: Cytotoxicity against human DU145 cells after 24 hrs by MTT assay. Particulars: DU-145, 24 h. The class given is functional, cell-based.
Data set [1] deals with Rattus norvegicus. Description: Anti-androgenic activity in citral-induced prostatic hyperplasia Sprague-Dawley rat model assessed as prostate weight at 10 mg/kg, po administered once daily coadministered with citral for 21 days measured 24 hrs last post dose (reference value: 100%). It is filed as functional. The method, boiled down:
(§1)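 Adult male Sprague-Dawley rats (250-280 g, n = 5), citral 100 mg/kg orally once daily for 28 days. From day 8, compound or flutamide at 10 mg/kg orally once daily for the remaining 21 days. Prostate weight is expressed relative to the citral group (100%). Prostates fixed in 10% formalin; 5 μ sections stained with H&E, examined by light microscopy.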

Data set [2] concerns Rattus norvegicus. The data set is described as follows: Toxicity in citral-induced prostatic hyperplasia Sprague-Dawley rat model assessed as effect on testis weight at 10 mg/kg, po administered once daily coadministered with citral for 21 days measured 24 hrs last post dose. It is filed as organism-based. Particulars: in vivo.
The test system of data set [3] is Rattus norvegicus. Description: Anti-androgenic activity in citral-induced prostatic hyperplasia Sprague-Dawley rat model assessed increase in distinction between stromal and acinar compartments at 10 mg/kg, po administered once daily coadministered with citral for 21 days measured 24 hrs last post dose by hematoxyline and eosin stainig based light microscopic analysis. The class given is functional, organism-based. The method, boiled down: as §1

Another data set deals with Mus musculus. The data set is described as follows: Anti-depressant like activity in Swiss albino mouse assessed as reduction in immobility time at 20 mg/kg, po administered 60 mins prior to test measured for 5 mins by forced swim test relative to control. The class given is functional. Also on record: scale not given: the % may be the effect or the level left. An outline of the steps: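 Male Swiss albino mice (20-25 g); compound 20 mg/kg, imipramine 60 mg/kg or fluoxetine 20 mg/kg given orally in 1% gum acacia (10 mL/kg). After 60 min: 15 min pre-swim in a water cylinder (10 cm depth, 25 ± 1 °C), then retest at 24 h. Immobility recorded for 5 min after 1 min acclimatization; N = 7-9, mean ± SEM, unpaired t-test.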

The nature of data set [4]: Clearance in Sprague-Dawley rat serum at 10 mg/kg, iv administered as single dose by LC-MS/MS analysis. The class given is ADME, organism-based. An outline of the steps: (§2)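 Male Sprague Dawley rats (250 ± 25 g), fasted overnight (12-16 h), n = 3 per time point; single 10 mg/kg dose orally by feeding needle, or iv from DMSO solution. Serum, prostate and hypothalamus collected up to 48 h post oral dose; hypothalamus from three rats pooled. LC-MS/MS (MRM, phenacetin internal standard), linear 5-400 ng/mL; noncompartmental and compartmental analysis.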

A short description of data set [5]: Volume of distribution at steady state in Sprague-Dawley rat serum at 10 mg/kg, iv administered as single dose by LC-MS/MS analysis. Particulars: read-out: Vdss. It is filed as ADME, organism-based. An outline of the steps:
as §2

Data set [6] is described as follows: Cmax in Sprague-Dawley rat serum at 10 mg/kg, po administered as single dose by LC-MS/MS analysis. Also on record: dose 10 mg/kg, route oral. It is filed as ADME, organism-based. The method, boiled down: as §2
Data set [7] in a line: AUClast in Sprague-Dawley rat serum at 10 mg/kg, po administered as single dose by LC-MS/MS analysis. It is filed as ADME, organism-based. Also on record: dose 10 mg/kg, route oral, time 0 - last. An outline of the steps: as §2
The nature of data set [8]: Half life in Sprague-Dawley rat serum at 10 mg/kg, po administered as single dose by LC-MS/MS analysis. The class given is ADME, organism-based. An outline of the steps: as §2
The test system of another data set is Serum. Description: Volume of distribution at steady state in Sprague-Dawley rat serum at 10 mg/kg, po administered as single dose by LC-MS/MS analysis. Particulars: in vivo. The class given is ADME, organism-based. An outline of the steps:
as §2

Data set [9] can be described thus: Tmax in Sprague-Dawley rat prostate at 10 mg/kg, po administered as single dose by LC-MS/MS analysis. It is filed as ADME, organism-based, Prostate gland. An outline of the steps:
as §2

Data set [10] in a line: Clearance in Sprague-Dawley rat prostate at 10 mg/kg, po administered as single dose by LC-MS/MS analysis. The class given is ADME, organism-based, Prostate gland. Particulars: in vivo. The method, boiled down: as §2
Data set [11] in a line: Cmax in Sprague-Dawley rat hypothalamus at 10 mg/kg, po administered as single dose by LC-MS/MS analysis. Further details: dose 10 mg/kg, route oral. The class given is ADME, organism-based. An outline of the steps: as §2
A further data set has as its system Hypothalamus. The data set is described as follows: Clearance in Sprague-Dawley rat hypothalamus at 10 mg/kg, po administered as single dose by LC-MS/MS analysis. The class given is ADME, organism-based. Particulars: in vivo. An outline of the steps: as §2

These results are taken from ChEMBL document CHEMBL4024713, “Novel aryl piperazines for alleviation of 'andropause' associated prostatic disorders and depression” (Eur J Med Chem, 2017).

Molecules are shown by their SMILES. pEC50: −log10 of the molar value. Active and inactive are the calls of the source. No cut-off for these calls is given here.

Take `c1ccc(N2CCN(CCCN3CCN(c4ccccn4)CC3)CC2)nc1`: the pEC50 in the data set on LNCaP was 4.81; in the data set on PC-3 it was below 4.10; with DU-145, below 4.10. In addition, the Activity was 53.8% with Rattus norvegicus [1], “Non-Toxic” in the data set on Rattus norvegicus [2] and 69.4% with Mus musculus. Moreover, the outcome with Rattus norvegicus [3] was Active. In addition, in [4], the clearance is 68.3 mL/min/kg. The Vd in data set [5] turned out to be 28.3 L/kg. Moreover, the results for the Cmax in [6] and in data set [11] were 329 ng/mL and 461 ng/g, respectively. The molecule also returned an AUC(0-t) in data set [7] of 900 ng·h/mL. Moreover, the half-life in data set [8] was 5.4 h. The same molecule yielded a Vdss in the data set with Serum of 23.7 L/kg. For the same molecule, the Tmax in [9] came out at 4 h. Moreover, the figures for the CL (in [10]; in the data set with Hypothalamus) were 0.3 g/h/kg and 0.8 g/h/kg, respectively.
